Source: ChEMBL document CHEMBL3217582, “Design of symmetrical and nonsymmetrical N,N-dimethylaminopyridine derivatives as highly potent choline kinase alpha inhibitors” (Medchemcomm, 2013)
The source made the active and inactive calls. The rule behind the calls is not given here.

Assays:
[1] = Inhibition of recombinant delta49N CHKA2 (unknown origin) assessed as ADP formation using choline as substrate by enzyme coupled assay; set-up: species or system Homo sapiens
Summary of the method: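 Δ49N CHKA2 (20 ng) with 72 µM choline and 450 µM ATP (both at KM) in 100 mM Tris pH 7.5, 100 mM KCl, 10 mM MgCl2. Coupled system: 500 µM PEP, pyruvate kinase, LDH, 250 µM NADH. Inhibitor at varying concentrations. ADP formation followed as NADH loss at 340 nm. IC50 from variable-slope sigmoidal least-squares fit.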

A549 = assay: Growth inhibition of human A549 cells overexpressing CHKA2 after 72 hrs by sulforhodamine assay; type: functional; conditions: A549, 72 h
Summary of the method: (§1)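 A549 (DMEM) or HCT-116 (RPMI-1640) cells in 10% FCS, 37°C, 5% CO2. Cells treated 24 h after seeding with 9 inhibitor concentrations, six replicates, for 72 h. Fixed with 10% TCA, stained with 0.4% SRB, read at 540 nm. GI50 from variable-slope sigmoidal fit of percent-of-control curves.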

HCT-116 = assay: Growth inhibition of human HCT116 cells overexpressing CHKA2 after 72 hrs by sulforhodamine assay; type: functional; conditions: HCT-116, 72 h; summary of the method: as §1
Choline kinase alpha [2] = molecular target: T1, Choline kinase alpha (Homo sapiens, UniProt P35790); assay: Inhibition of CHKA in human HCT116 cells assessed as [3H]phosphocholine formation using [3H]choline chloride as substrate at 2.4 +/-1 uM incubated for 1 hr prior to substrate addition measured after 1 hr by scintillation counting analysis; type: cell-based; conditions: HCT-116
Summary of the method: (§2)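 HCT-116 cells pretreated 1 h with 0.16, 0.8, 4, 20 or 100 µM inhibitor. Then pulsed 1 h with [3H]choline chloride (0.5 µCi/mL). Cells washed in cold PBS and extracted with methanol/chloroform. Choline removed with tetraphenylborate in heptan-4-one. Aqueous phosphocholine counted by liquid scintillation and compared with untreated controls.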
Target sequence in this assay (P35790 whole entry, looked up): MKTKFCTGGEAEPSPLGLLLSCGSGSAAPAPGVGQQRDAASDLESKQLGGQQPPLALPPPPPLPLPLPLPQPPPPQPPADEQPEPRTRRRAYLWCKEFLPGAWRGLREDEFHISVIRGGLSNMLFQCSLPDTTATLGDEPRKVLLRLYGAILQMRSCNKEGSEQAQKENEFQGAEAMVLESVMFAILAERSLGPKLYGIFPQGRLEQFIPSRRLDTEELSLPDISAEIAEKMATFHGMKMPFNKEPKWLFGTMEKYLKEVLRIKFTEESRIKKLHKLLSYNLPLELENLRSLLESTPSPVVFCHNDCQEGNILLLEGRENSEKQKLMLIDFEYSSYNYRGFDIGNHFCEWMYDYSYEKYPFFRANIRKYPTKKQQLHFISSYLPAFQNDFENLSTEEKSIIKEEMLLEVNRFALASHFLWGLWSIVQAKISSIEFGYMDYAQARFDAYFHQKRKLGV

Homo sapiens [3] = species on record: Homo sapiens; assay: Competitive inhibition of recombinant delta49N CHKA2 (unknown origin) using 72 uM choline as substrate by Lineweaver-burk plot analysis in presence of 10 uM to 5 mM ATP
Choline kinase alpha [4] = molecular target: T1, Choline kinase alpha; assay: Inhibition of CHKA in human HCT116 cells assessed as [3H]phosphocholine formation using [3H]choline chloride as substrate at 6.5 +/-4 uM incubated for 1 hr prior to substrate addition measured after 1 hr by scintillation counting analysis; type: cell-based; conditions: HCT-116; summary of the method: as §2
Target sequence in this assay (P35790 whole entry, looked up): as above

Choline kinase alpha [5] = molecular target: T1, Choline kinase alpha; assay: Inhibition of CHKA in human HCT116 cells assessed as [3H]phosphocholine formation using [3H]choline chloride as substrate incubated for 1 hr prior to substrate addition measured after 1 hr by scintillation counting analysis; type: cell-based, HCT-116; conditions: for inhibition: HCT-116; summary of the method: as §2
Homo sapiens [6] = species on record: Homo sapiens; assay: Competitive inhibition of recombinant delta49N CHKA2 (unknown origin) using 40 uM to 20 mM choline as substrate by Lineweaver-burk plot analysis in presence of 450 uM ATP
Homo sapiens [7] = species on record: Homo sapiens; assay: Mixed inhibition of recombinant delta49N CHKA2 (unknown origin) using choline as substrate by Lineweaver-burk plot analysis in presence of ATP

CN(C)c1cc[n+](CCCCCCCCCCC[n+]2ccc(N(C)C)cc2)cc1
IC50 [1]: 0.29 µM
GI50 (A549): 1.6 µM
GI50 (HCT-116): 2 µM

CN(C)c1cc[n+](CCCCCCCCCCCC[n+]2ccc(N(C)C)cc2)cc1
IC50 [1]: 0.27 µM
inhibition (Choline kinase alpha [2]): > 75%
inhibition (Homo sapiens [3]): inactive
GI50 (A549): 0.38 µM
inhibition (Choline kinase alpha [4]): > 75%
GI50 (HCT-116): 0.64 µM
EC50 (Choline kinase alpha [5]): 1.3 µM
inhibition (Choline kinase alpha [5]): Dose-dependent effect
inhibition (Homo sapiens [6]): Active

CN(C)c1cc[n+](CCCCCCCCCCCCn2cnc3c(N)ncnc32)cc1
IC50 [1]: 0.8 µM
GI50 (A549): 5.3 µM
inhibition (Homo sapiens [7]): Active
GI50 (HCT-116): 4.1 µM

CN(C)c1cc[n+](CCCCCCCCCCCCCC[n+]2ccc(N(C)C)cc2)cc1
IC50 [1]: 0.15 µM
inhibition (Choline kinase alpha [2]): > 75%
GI50 (A549): 0.33 µM
inhibition (Choline kinase alpha [4]): > 75%
GI50 (HCT-116): 0.29 µM
EC50 (Choline kinase alpha [5]): 0.52 µM
inhibition (Choline kinase alpha [5]): Dose-dependent effect

CN(C)c1cc[n+](CCCCCCCC[n+]2ccc(N(C)C)cc2)cc1
IC50 [1]: 2.7 µM
GI50 (A549): 3.3 µM
GI50 (HCT-116): 2.5 µM

CN(C)c1cc[n+](CCCCCCCCCC[n+]2ccc(N(C)C)cc2)cc1
IC50 [1]: 0.67 µM
GI50 (A549): 4.2 µM
GI50 (HCT-116): 2.8 µM

CN(C)c1cc[n+](CCCCCCCCCCCCn2cnc3ccccc32)cc1
IC50 [1]: 5.1 µM
GI50 (A549): 1.3 µM
GI50 (HCT-116): 0.69 µM

CN(C)c1cc[n+](CCOCCOCCOCCn2cnc3ccccc32)cc1
GI50 (HCT-116): > 1000 µM

CN(C)c1cc[n+](CCCCCCCCC[n+]2ccc(N(C)C)cc2)cc1
IC50 [1]: 1.3 µM
GI50 (A549): 4 µM
GI50 (HCT-116): 2.6 µM

CN(C)c1cc[n+](CCOCCOCCOCC[n+]2ccc(N(C)C)cc2)cc1
GI50 (HCT-116): > 1000 µM
